According to ChEMBL document CHEMBL1147809, “Tumor-cell-targeted methionine-enkephalin analogues containing unnatural amino acids: design, synthesis, and in vitro antitumor activity” (2006):
*1 amine or outer side, *2 acyl side, *3 side chain or, on linkers, in order; H or OH if unused. Where a SMILES comes first, the peptide text is derived from it. [ ]: non-standard residue; d: D form. X1 = O=C(C(N[*:1])C1C2CC3CC(C2)CC1C3)[*:2]; X2 = O=C(C1(N[*:1])C2CC3CC(C2)CC1C3)[*:2]

Experiments:
Type in all cases: functional
HeLa [1] = assay: Antiproliferative activity against human HeLa cell line at 1000 uM relative to control
In short: (§1)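 Cells from ATCC grown as monolayers in DMEM with 10% FBS, 2 mM glutamine, penicillin/streptomycin, 37 °C, 5% CO2. Seeded at 2 × 10^4 cells/mL, and after 24 h the medium was replaced with fresh medium containing compound (water/10% DMSO stock, PBS working dilutions 10^-3 to 10^-6 M). Exposure was 72 h, then MTT read-out. Growth % = (A_peptide − A_blank)/(A_control − A_blank) × 100, with inhibition taken relative to untreated cells. Values are means of three experiments run in triplicate.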

HBL [2] = assay: Antiproliferative activity against human HBL cell line at 10 uM relative to control; in short: as §1
HBL [3] = assay: Antiproliferative activity against human HBL cell line at 100 uM relative to control; in short: as §1
HBL [4] = assay: Antiproliferative activity against human HBL cell line at 1000 uM relative to control; in short: as §1
HT-29 [5] = assay: Antiproliferative activity against human HT29 cell line at 10 uM relative to control; in short: as §1
HT-29 [6] = assay: Antiproliferative activity against human HT29 cell line at 100 uM relative to control; in short: as §1
HT-29 [7] = assay: Antiproliferative activity against human HT29 cell line at 1000 uM relative to control; in short: as §1
SW-620 [8] = assay: Antiproliferative activity against human SW620 cell line at 10 uM relative to control; in short: as §1
SW-620 [9] = assay: Antiproliferative activity against human SW620 cell line at 100 uM relative to control; in short: as §1
SW-620 [10] = assay: Antiproliferative activity against human SW620 cell line at 1000 uM relative to control; in short: as §1
Caco-2 [11] = assay: Antiproliferative activity against human Caco-2 cell line at 10 uM relative to control; in short: as §1
Caco-2 [12] = assay: Antiproliferative activity against human Caco-2 cell line at 100 uM relative to control; in short: as §1
Caco-2 [13] = assay: Antiproliferative activity against human Caco-2 cell line at 1000 uM relative to control; in short: as §1
MCF7 [14] = assay: Antiproliferative activity against human MCF7 cell line at 1000 uM relative to control; in short: as §1
HEp-2 [15] = assay: Antiproliferative activity against human HEp2 cell line at 10 uM relative to control; in short: as §1
HEp-2 [16] = assay: Antiproliferative activity against human HEp2 cell line at 100 uM relative to control; in short: as §1
HEp-2 [17] = assay: Antiproliferative activity against human HEp2 cell line at 1000 uM relative to control; in short: as §1
HeLa [18] = assay: Antiproliferative activity against human HeLa cell line at 10 uM relative to control; in short: as §1
HeLa [19] = assay: Antiproliferative activity against human HeLa cell line at 100 uM relative to control; in short: as §1
SW-620 [20] = assay: Antiproliferative activity against human SW620 cell line at 1 uM relative to control; in short: as §1
Caco-2 [21] = assay: Antiproliferative activity against human Caco-2 cell line at 1 uM relative to control; in short: as §1
HEp-2 [22] = assay: Antiproliferative activity against human HEp2 cell line at 1 uM relative to control; in short: as §1
HeLa [23] = assay: Antiproliferative activity against human HeLa cell line at 1 uM relative to control; in short: as §1
HBL [24] = assay: Antiproliferative activity against human HBL cell line at 1 uM relative to control; in short: as §1
HT-29 [25] = assay: Antiproliferative activity against human HT29 cell line at 1 uM relative to control; in short: as §1
MCF7 [26] = assay: Antiproliferative activity against human MCF7 cell line at 10 uM relative to control
In short: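 MTT assay on monolayer cells grown in DMEM with 10% FBS, 2 mM glutamine, penicillin and streptomycin, at 37 °C in 5% CO2. Cells were plated at 2 × 10^4 cells/mL on day 0. After 24 h the medium was replaced with fresh medium containing compound (working dilutions in PBS from 10% DMSO/water stock), then incubated 72 h. Percent growth inhibition was calculated against untreated cells after blank subtraction. Values are means of three experiments run in triplicate.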

MCF7 [27] = assay: Antiproliferative activity against human MCF7 cell line at 100 uM relative to control; in short: as §1
MCF7 [28] = assay: Antiproliferative activity against human MCF7 cell line at 1 uM relative to control; in short: as §1

Row | Structure (SMILES) | inhibition at 1000 µM (HeLa [1]) [%] | inhibition at 10 µM (HBL [2]) [%] | inhibition at 1000 µM (HBL [4]) [%] | inhibition at 10 µM (HT-29 [5]) [%] | inhibition at 100 µM (HT-29 [6]) [%] | inhibition at 1000 µM (HT-29 [7]) [%] | inhibition at 10 µM (SW-620 [8]) [%] | inhibition at 100 µM (SW-620 [9]) [%] | inhibition at 1000 µM (SW-620 [10]) [%] | inhibition at 10 µM (Caco-2 [11]) [%] | inhibition at 100 µM (Caco-2 [12]) [%] | inhibition at 1000 µM (Caco-2 [13]) [%] | inhibition at 1000 µM (MCF7 [14]) [%] | inhibition at 10 µM (HEp-2 [15]) [%] | inhibition at 100 µM (HEp-2 [16]) [%] | inhibition at 1000 µM (HEp-2 [17]) [%] | inhibition at 10 µM (HeLa [18]) [%] | inhibition at 100 µM (HeLa [19]) [%] | inhibition at 1 µM (SW-620 [20]) [%] | inhibition at 1 µM (Caco-2 [21]) [%] | further results
1 | CSCC[C@H](NC(=O)[C@H](Cc1ccccc1)NC(=O)CNC(=O)C1(NC(=O)[C@@H](N)Cc2ccc(O)cc2)C2CC3CC(C2)CC1C3)C(=O)O (stereo partly drawn) (H-Y[X2]GFM-OH) | 28 | 1.4 | 18.3 | 11 | 7.9 | 23.7 | 15.5 | 24.7 | 29 | 8.4 | 18.5 | 10.6 | 22.8 | 10.1 | 16.8 | 36.1 | 10.2 | 13.3 | 12.2 | 3 | inhibition at 100 µM (HBL [3]): 2.4%; inhibition at 1 µM (HEp-2 [22]): 1%; inhibition at 1 µM (HeLa [23]): 4.9%; inhibition at 1 µM (HBL [24]): 0.8%; inhibition at 1 µM (HT-29 [25]): 3.3%
2 | N[C@@H](Cc1ccc(O)cc1)C(=O)N[C@@H](C(=O)NCC(=O)O)C1C2CC3CC(C2)CC1C3 (stereo partly drawn) | 28.2 | 1.2 | 19.4 | 3.8 | 12.4 | 22.4 | 13.5 | 13.5 | 25.3 | 6.9 | 8.1 | 8.6 | 15.6 | 4.9 | 12.6 | 26.4 | 11.7 | 11.6 | 17 | 8.1 | inhibition at 100 µM (HBL [3]): 3.3%; inhibition at 1 µM (HEp-2 [22]): 4.6%; inhibition at 1 µM (HeLa [23]): 11%; inhibition at 1 µM (HT-29 [25]): 7.6%
3 | CSCC[C@H](NC(=O)[C@H](Cc1ccccc1)NC(=O)CNC(=O)CNC(=O)[C@@H](N)Cc1ccc(O)cc1)C(=O)NC1(C(=O)O)C2CC3CC(C2)CC1C3 (stereo partly drawn) (H-YGGFM[X2]-OH) | 9.3 | 70.7 | 34.4 | – | – | 9.2 | – | – | – | 11.1 | – | 47 | 25.9 | 3.9 | – | 45 | – | – | – | – | inhibition at 10 µM (MCF7 [26]): 7.1%; inhibition at 100 µM (MCF7 [27]): 6.9%; inhibition at 1 µM (MCF7 [28]): 2.2%; inhibition at 1 µM (HBL [24]): 4.1%
4 | N[C@@H](Cc1ccc(O)cc1)C(=O)N[C@H](C(=O)O)C1C2CC3CC(C2)CC1C3 (stereo partly drawn) | 14.8 | 3.9 | 7.3 | 8.9 | 3.4 | 20.8 | 21.9 | 11.8 | 17.9 | 16.5 | 8.4 | 14.5 | 17.8 | 6.4 | 8.2 | 21.2 | 6.1 | 3.1 | 10.5 | 3.7 | inhibition at 10 µM (MCF7 [26]): 1.1%; inhibition at 100 µM (MCF7 [27]): 1.2%; inhibition at 1 µM (HEp-2 [22]): 6.2%; inhibition at 1 µM (HeLa [23]): 7.5%; inhibition at 1 µM (HT-29 [25]): 4.9%
5 | N[C@@H](Cc1ccc(O)cc1)C(=O)N[C@H](C(=O)NCC(=O)O)C1C2CC3CC(C2)CC1C3 (stereo partly drawn) | 28.2 | 2.9 | 17.9 | 7.4 | 9.5 | 15.7 | 20.4 | 14.4 | 23.4 | 4.2 | 6.4 | 6.2 | 21.2 | 2 | 18.8 | 26.7 | 7.3 | 9.9 | 13.6 | 2.2 | inhibition at 100 µM (HBL [3]): 5.9%; inhibition at 1 µM (HEp-2 [22]): 2.7%; inhibition at 1 µM (HeLa [23]): 9.8%; inhibition at 1 µM (HBL [24]): 1.6%; inhibition at 1 µM (HT-29 [25]): 5.4%
6 | N[C@@H](Cc1ccc(O)cc1)C(=O)NC1(C(=O)O)C2CC3CC(C2)CC1C3 (stereo partly drawn) | 36.1 | 14 | 14 | 1.6 | 5.4 | 26.5 | 16.5 | 28.1 | 58.2 | 22.7 | 18.9 | 26.4 | 7.5 | 19.7 | 24.9 | 30.4 | 10 | 8.2 | 12.9 | 3.5 | inhibition at 100 µM (HBL [3]): 7.5%; inhibition at 10 µM (MCF7 [26]): 2.4%; inhibition at 1 µM (HEp-2 [22]): 14.2%; inhibition at 1 µM (HBL [24]): 6.5%; inhibition at 1 µM (HT-29 [25]): 9.8%
7 | CSCC[C@H](NC(=O)[C@H](Cc1ccccc1)NC(=O)CNC(=O)C(NC(=O)[C@@H](N)Cc1ccc(O)cc1)C1C2CC3CC(C2)CC1C3)C(=O)O (stereo partly drawn) (H-Y[X1]GFM-OH) | 24.1 | 4.5 | 23.2 | 6.6 | 5.1 | 14.5 | 13.1 | 14.6 | 38.4 | 10.9 | 12.1 | 8.1 | 29.9 | 25.8 | 34.7 | 44.5 | 9.5 | 15.4 | 26.4 | 17.7 | inhibition at 100 µM (HBL [3]): 11.4%; inhibition at 100 µM (MCF7 [27]): 9.6%; inhibition at 1 µM (HEp-2 [22]): 13.7%; inhibition at 1 µM (HeLa [23]): 8.5%; inhibition at 1 µM (HBL [24]): 2.4%; inhibition at 1 µM (HT-29 [25]): 16.2%
